Results taken from ChEMBL document CHEMBL5303300, “EUbOPEN Chemogenomics Library - Multiplex” (2023).
“And” between values parts separate entries of the source, which are not always exact repeats. Identical values can stand only once.

Tested on: Fibroblast
Assay: Multiplex assay against human fibroblast
Format: toxicity, cell-based
Conditions: number of replicates 2
Summary of the method: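 With compound added, live cells were imaged on a CQ1 microscope at 37°C and 5% CO2; staining with Hoechst33342, BioTracker Green Microtubule Cytoskeleton Dye, MitoTracker Red and Annexin V Alexa Fluor 680 had been done at seeding. The CellPathfinder machine-learning gating scheme split cells into Hoechst high-intensity objects or normal cells, normal cells into healthy, pyknosed or fragmented nuclei, and pyknosed cells into mitotic or apoptotic. The tubulin, mitochondrial-mass and membrane-permeability phenotypes are per cents of healthy-nucleus cells.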

[1] = 12 h, 1 µM, compound concentration 1 uM
[2] = 12 h, 10 µM, compound concentration 10 uM
[3] = 24 h, 1 µM, compound concentration 1 uM
[4] = 24 h, 10 µM, compound concentration 10 uM
[5] = 48 h, 1 µM, compound concentration 1 uM
[6] = 48 h, 10 µM, compound concentration 10 uM

COc1cc(Br)c(S(=O)(=O)Nc2ccc(C(F)(F)F)c(O[C@@H]3CCN(C)C3)c2)cc1OC
Population Apoptotic (%) [1]: 54% and 48% | Population Fragmented Nuclei (%) [1]: 13% and 15% | Population Healthy Nuclei (%) [1]: 71% and 63% | Population Hoechst High Intensity Objects (%) [1]: 0% | Population Membrane Permeable-Phenotype (%) [1]: 3% and 4% | Population Mitochondria Different-Phenotype (%) [1]: 0% | Population Mitotic Cells (%) [1]: 45% and 51% | Population Normal (%) [1]: 100% and 99% | Population Pyknosed Nuclei (%) [1]: 14% and 21% | Population Tubulin-Different-Phenotype (%) [1]: 8% and 14% | Total Cell Count [1]: 161 and 215 | Population Apoptotic (%) [2]: 42% and 34% | Population Fragmented Nuclei (%) [2]: 12% and 15% | Population Healthy Nuclei (%) [2]: 61% and 63% | Population Hoechst High Intensity Objects (%) [2]: 0% | Population Membrane Permeable-Phenotype (%) [2]: 8% and 7% | Population Mitochondria Different-Phenotype (%) [2]: 1% and 0% | Population Mitotic Cells (%) [2]: 57% and 65% | Population Normal (%) [2]: 100% | Population Pyknosed Nuclei (%) [2]: 25% and 21% | Population Tubulin-Different-Phenotype (%) [2]: 36% and 23% | Total Cell Count [2]: 164 and 244 | Population Apoptotic (%) [3]: 50% and 65% | Population Fragmented Nuclei (%) [3]: 12% and 16% | Population Healthy Nuclei (%) [3]: 67% and 62% | Population Hoechst High Intensity Objects (%) [3]: 0% | Population Membrane Permeable-Phenotype (%) [3]: 6% and 7% | Population Mitochondria Different-Phenotype (%) [3]: 0% and 3% | Population Mitotic Cells (%) [3]: 50% and 34% | Population Normal (%) [3]: 99% and 100% | Population Pyknosed Nuclei (%) [3]: 19% and 20% | Population Tubulin-Different-Phenotype (%) [3]: 13% and 16% | Total Cell Count [3]: 157 and 207 | Population Apoptotic (%) [4]: 53% and 68% | Population Fragmented Nuclei (%) [4]: 17% and 15% | Population Healthy Nuclei (%) [4]: 63% and 69% | Population Hoechst High Intensity Objects (%) [4]: 0% | Population Membrane Permeable-Phenotype (%) [4]: 10% and 6% | Population Mitochondria Different-Phenotype (%) [4]: 4% and 3% | Population Mitotic Cells (%) [4]: 46% and 31% | Population Normal (%) [4]: 100% | Population Pyknosed Nuclei (%) [4]: 19% and 15% | Population Tubulin-Different-Phenotype (%) [4]: 36% and 23% | Total Cell Count [4]: 163 and 231 | Population Apoptotic (%) [5]: 66% and 76% | Population Fragmented Nuclei (%) [5]: 11% and 18% | Population Healthy Nuclei (%) [5]: 72% and 69% | Population Hoechst High Intensity Objects (%) [5]: 0% | Population Membrane Permeable-Phenotype (%) [5]: 5% and 4% | Population Mitochondria Different-Phenotype (%) [5]: 1% | Population Mitotic Cells (%) [5]: 33% and 24% | Population Normal (%) [5]: 100% | Population Pyknosed Nuclei (%) [5]: 15% and 12% | Population Tubulin-Different-Phenotype (%) [5]: 10% and 7% | Total Cell Count [5]: 154 and 204 | Population Apoptotic (%) [6]: 64% and 55% | Population Fragmented Nuclei (%) [6]: 19% and 16% | Population Healthy Nuclei (%) [6]: 71% | Population Hoechst High Intensity Objects (%) [6]: 0% | Population Membrane Permeable-Phenotype (%) [6]: 9% and 4% | Population Mitochondria Different-Phenotype (%) [6]: 0% and 1% | Population Mitotic Cells (%) [6]: 35% and 44% | Population Normal (%) [6]: 100% | Population Pyknosed Nuclei (%) [6]: 8% and 12% | Population Tubulin-Different-Phenotype (%) [6]: 17% and 9% | Total Cell Count [6]: 156 and 218

O=C(NCc1ccc(F)cc1)N1CCN2C(=O)OC(c3ccccc3)(c3ccccc3)C2C1 (stereo unspecified)
Population Apoptotic (%) [1]: 41% and 22% | Population Fragmented Nuclei (%) [1]: 12% and 10% | Population Healthy Nuclei (%) [1]: 71% and 75% | Population Hoechst High Intensity Objects (%) [1]: 0% | Population Membrane Permeable-Phenotype (%) [1]: 10% and 5% | Population Mitochondria Different-Phenotype (%) [1]: 2% and 1% | Population Mitotic Cells (%) [1]: 58% and 77% | Population Normal (%) [1]: 99% | Population Pyknosed Nuclei (%) [1]: 15% and 14% | Population Tubulin-Different-Phenotype (%) [1]: 20% and 13% | Total Cell Count [1]: 252 | Population Apoptotic (%) [2]: 58% and 35% | Population Fragmented Nuclei (%) [2]: 14% and 9% | Population Healthy Nuclei (%) [2]: 69% and 77% | Population Hoechst High Intensity Objects (%) [2]: 0% | Population Membrane Permeable-Phenotype (%) [2]: 9% and 14% | Population Mitochondria Different-Phenotype (%) [2]: 3% | Population Mitotic Cells (%) [2]: 41% and 65% | Population Normal (%) [2]: 100% and 99% | Population Pyknosed Nuclei (%) [2]: 15% and 12% | Population Tubulin-Different-Phenotype (%) [2]: 69% and 59% | Total Cell Count [2]: 153 and 155 | Population Apoptotic (%) [3]: 59% and 46% | Population Fragmented Nuclei (%) [3]: 13% and 15% | Population Healthy Nuclei (%) [3]: 72% and 73% | Population Hoechst High Intensity Objects (%) [3]: 0% | Population Membrane Permeable-Phenotype (%) [3]: 6% and 3% | Population Mitochondria Different-Phenotype (%) [3]: 1% and 0% | Population Mitotic Cells (%) [3]: 40% and 53% | Population Normal (%) [3]: 100% | Population Pyknosed Nuclei (%) [3]: 14% and 10% | Population Tubulin-Different-Phenotype (%) [3]: 19% and 12% | Total Cell Count [3]: 253 and 276 | Population Apoptotic (%) [4]: 65% and 50% | Population Fragmented Nuclei (%) [4]: 12% | Population Healthy Nuclei (%) [4]: 68% and 75% | Population Hoechst High Intensity Objects (%) [4]: 0% and 1% | Population Membrane Permeable-Phenotype (%) [4]: 7% and 2% | Population Mitochondria Different-Phenotype (%) [4]: 9% and 7% | Population Mitotic Cells (%) [4]: 34% and 50% | Population Normal (%) [4]: 99% and 98% | Population Pyknosed Nuclei (%) [4]: 19% and 12% | Population Tubulin-Different-Phenotype (%) [4]: 61% and 48% | Total Cell Count [4]: 153 and 151 | Population Apoptotic (%) [5]: 62% and 69% | Population Fragmented Nuclei (%) [5]: 15% and 10% | Population Healthy Nuclei (%) [5]: 74% and 79% | Population Hoechst High Intensity Objects (%) [5]: 0% | Population Membrane Permeable-Phenotype (%) [5]: 7% and 3% | Population Mitochondria Different-Phenotype (%) [5]: 0% | Population Mitotic Cells (%) [5]: 37% and 30% | Population Normal (%) [5]: 100% | Population Pyknosed Nuclei (%) [5]: 10% and 9% | Population Tubulin-Different-Phenotype (%) [5]: 11% and 5% | Total Cell Count [5]: 259 and 265 | Population Apoptotic (%) [6]: 45% and 83% | Population Fragmented Nuclei (%) [6]: 15% and 12% | Population Healthy Nuclei (%) [6]: 69% and 75% | Population Hoechst High Intensity Objects (%) [6]: 0% and 1% | Population Membrane Permeable-Phenotype (%) [6]: 5% | Population Mitochondria Different-Phenotype (%) [6]: 2% | Population Normal (%) [6]: 100% and 98% | Population Pyknosed Nuclei (%) [6]: 15% and 12% | Population Tubulin-Different-Phenotype (%) [6]: 53% and 43% | Total Cell Count [6]: 156 and 150
